The record followed here is the EternaBench riboswitch data.

A word on the apparent Kd: it is the concentration giving half-maximal binding under the conditions of the assay.

This data set deals with MS2 coat protein. Nature of the data set: apparent Kd, MS2 coat protein; higher = weaker binding; RNA-MaP array; FMN 200 µM where present. In short, it runs like this:
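Green signal was scaled to red-channel RNA signal and control-cluster median Fmax, and the apparent Kd was taken as the median of filtered per-cluster binding-curve fits. The binding series used SNAP-549-labelled MS2 coat protein from 0.7 or 1.5 nM, doubling to 3 µM, on designs transcribed by stalled E. coli RNA polymerase on Illumina sequencing-chip clusters. Each series ran without and then with constant ligand in 100 mM Tris-HCl pH 7.5, 80 mM KCl, 4 mM MgCl2, BSA, DTT, yeast tRNA and Tween-20.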

Where [1] appears, read: designed as: OFF switch for flavin mononucleotide, no ligand.
The mark [2] stands for this setting: ligand present: flavin mononucleotide, designed as: OFF switch for flavin mononucleotide.
The mark [3] stands for this setting: designed as: ON switch for flavin mononucleotide, no ligand.
[4] abbreviates: ligand present: flavin mononucleotide, designed as: ON switch for flavin mononucleotide.

On to “UUAGAAUUUGCAGGAUAUUGUAUUUUAUUACAUCAAGAAGGGCAUUACAUGAGGAUCACCCAUGUUAACAUGGUUAUAAAUUUU”, for which the “apparent Kd” value is, setting by setting: under setting [1], 94.8 nM; under setting [2], 29.5 nM.
The like results for “UUAAUUAAUUAAUUCGUCAUUACAUGAGGAUCACCCAUGUAUAAGGAUAUGCAGUGGAAUACACUGCAGAAGGUAUACAAGACG” were, in that order, 18.4 nM and 26.6 nM.
Take “AUCAGCUCGUCAGGAUAUACGUCACUGCGUCAGCAGUGUGGUAAGAUCACAUGAGGAUCACCCAUGUAGAAGGGACGAUCUGAU”: the “apparent Kd” value by setting is: under setting [1], 12.8 nM; under setting [2], 309 nM.
The like results for “GCUUGAGCAGGAUAUACAAGCUUGAGCUGAAAAGUUCGAGUACAUGAGGAUCACCCAUGUAGAAGGGUUCGAGU” were, in that order, 27.5 nM and 32.3 nM.
As to “AAUUAUUUAUGAGGAUAUUGUGGUGAAACACCACAAGAAGGCAUGAUACACAUGAGGAUCACCCAUGUGAGCCUGAUGCAUAUA”, the “apparent Kd” value by setting is: under setting [1], 17.2 nM; under setting [2], 28.4 nM.
The like results for “GGUACUCAAAGAGUACCAAUACGAACAUGAGGAUCACCCAUGUAGGAUAUGCUAUGCAAAGCAUAGCAGAAGGACAUGUGCCUU” were, in that order, 41.7 nM and 276 nM.
Turning to “CCCAUCGCAUGAGGAUAUGGUCAGCUUUGCUGACCAGAAGGCAUGUCAUAAGACAUGAGGAUCACCCAUGUAGUUAAGAUGGGA”, the “apparent Kd” value amounted to 654 nM under setting [3] and 48.3 nM under setting [4].
As to “CUAUUAUUGAUCCAUUUUUUCAACAUGAGGAUCACCCAUGUGCAGGAUAUCGUGAUUAUUAUCAACGAGAAGGGCAAAUUCACG”, the “apparent Kd” value was determined as 45.7 nM under setting [1] and 149 nM under setting [2].
For the sequence “GGACAUUUACAGAAGGGCAAGUUGGAUCGCGGAUAACGCGAUCCGACUUGCAGGAUAUGUUGAACAUGAGGAUCACCCAUGUCC”, the “apparent Kd” value under setting [3] was determined as 12 nM and the “apparent Kd” value under setting [4] turned out to be 9.8 nM.
As for “CCACCCUGAGGAUAUCCACCCUCAUACAUGAGGAUCACCCAUGUUCAUCCCUGAGUACCCGGAGAAGGCAGAUUUC”, the “apparent Kd” value is 87.7 nM under setting [1] and 57.9 nM under setting [2].
The like results for “GGAUGACAUAGUCAUCCUUAACGAACAUGAGGAUCACCCAUGUAGGAUAUGCUACUCAAAGAGUAGCAGAAGGGUAUGUGUCUU” were, in that order, 53.6 nM and 56.3 nM.
The like results for “CACGAUCAUGUAGGAUAUAUACUGGAAUACAGUAUAGAAGGACAUGAGGAUCACCCAUGUUAUGUGCCUCCAAGUAAGAUCGUG” were, in that order, 17.7 nM and 23.2 nM.
For “CGAUAUUAUGCAGGAUAUCUCCCUUGAAUGAGGAGAGAAGGGCAUAGGGAGACAUAAGCCUUAUUACAUGAGGAUCACCCAUGU”, the “apparent Kd” value reads like this: under setting [1], 9.67 nM; under setting [2], 8.35 nM.
As to “CGAUGAGGUGUGAGGAUAUCGUGUUCGAAAGAACGUGAGAAGGCACAUGAGGAUCACCCAUGUCAACCUUGUCG”, the “apparent Kd” value came out at 17.3 nM under setting [1] and 15.6 nM under setting [2].
For “UGCGUGGUCACAGGAUAUGCAAGAUAAACUUUAGCAGAAGGGUGAUCAAUUAGCUCAAUACCACAUGAGGAUCACCCAUGUCUA”, the “apparent Kd” value stood at 62.9 nM under setting [3] and 314 nM under setting [4].
On to “AGCAUGUGAGGAUAUGCGGACUCCGGUAAAGCUGGAGUCCAGUAGAAGGCACAUGAGGAUCACCCAUGUGAUAA”, for which the “apparent Kd” value under setting [1] was 85.6 nM and the “apparent Kd” value under setting [2] is 106 nM.
On to “AAAAUACAUGAGGAUCACCCAUGUUAGGAUAUCCAAGGUCUGACCCUCAGGGUCAGAAGGAGAAGGGAUGUGGU”, for which the “apparent Kd” value runs as follows: under setting [1], 56.7 nM; under setting [2], 67.7 nM.
For the sequence “UUAACAUGAGGAUCACCCAUGUCGUGCUAGAUGAGUUCUGGUGAGGAUAUACAUGGUAAAGAACUGUAGAAGGCACUGGGUACA”, the “apparent Kd” value came to 309 nM under setting [3] and 336 nM under setting [4].
For “ACAUACAUUCGAGGAUAUCGGUGAGAAAUCUUACGAGAAGGCGAUUCAUGAUUUAUUAUCCUGGACAUGAGGAUCACCCAUGUA”, the “apparent Kd” value by setting is: under setting [3], 97.5 nM; under setting [4], 61.1 nM.
“UUGUUAGGGAGAGGAUAUUGACAUGAGGAUCACCCAUGUAUUUGGGAGUGUUUACUGAAUUCUUACGAGAAGGCUUACGAAAUC”: the “apparent Kd” value is, setting by setting: under setting [1], 264 nM; under setting [2], 186 nM.
Take “AGUUCUUGUGAAGGAUAUACGGCGGGUCGCGCAGUAGAAGGUCACAUGAGGAUCACCCAUGUCGACAUUGUGCAGUAUCGACAA”: the “apparent Kd” value stood at 82.9 nM under setting [1] and 465 nM under setting [2].
Take “ACGUGGAGUCCGCAACAGAACACACAGGAUAUGAGUGGGCACAUGAGGAUCACCCAUGUUACGGAUCAGAAGGGUGUGCUCAUG”: the “apparent Kd” value is, setting by setting: under setting [3], 449 nM; under setting [4], 56.3 nM.
As to “CCGACUUACUAGGAUAUCAGAGUCGAAAGACUCUGAGAAGGAGUAACAUGAGGAUCACCCAUGUGUCCUAUCGG”, the “apparent Kd” value under setting [1] was 23.3 nM and the “apparent Kd” value under setting [2] turned out to be 77.7 nM.
On to “GUACUGUAGUGAGGAUAUACGAGUGCGAUAGCACGGCGAUCCAAUUAUACAUGAGGAUCACCCAUGUAGAAGGCACUUCAGUAC”, for which the “apparent Kd” value is, setting by setting: under setting [1], 9.04 nM; under setting [2], 41 nM.
On to “CCUUGUAUUGAGGAUAUGCGCCGGCUCGCUGGCGCAGAAGGCGGCACAUGAGGAUCACCCAUGUCAGUUCGCGA”, for which the “apparent Kd” value worked out at 9.34 nM under setting [1] and 12 nM under setting [2].
On to “ACUAAGCGAGGAUAUACUAACAAACCUCAAACAUACAUCAAACAUGAGGAUCACCCAUGUAGAAGGCGCAAACU”, for which the “apparent Kd” value under setting [1] was 27.3 nM and the “apparent Kd” value under setting [2] worked out at 37.6 nM.
As for “GUACAUACAAAGUUACAUGAGGAUCACCCAUGUUUAUUGGGAAGAAGGGUAACAUUAUUAGAUGUAUAGGAUAUUUCACAAUUG”, the “apparent Kd” value under setting [3] came out at 511 nM and the “apparent Kd” value under setting [4] is 316 nM.
Turning to “UCCGACCUAGGAUAUACCUGGGCCGCCUCGUGUUAUCACCUACAUGAGGAUCACCCAUGUAGAAGGAGGACGGU”, the “apparent Kd” value under setting [1] is 46.7 nM and the “apparent Kd” value under setting [2] came to 64.1 nM.
The like results for “GCCGAAAGUGUGAGGAUAUACCUAUGGAUACAUAGGUAGAAGGCACAUGAGGAUCACCCAUGUGUUUCAACGGC” were, in that order, 19.3 nM and 71.6 nM.
As to “AGCAUGCUUGGGUAACCUGGCACAUGAGGAUCACCCAUGUGACAGGAUAUCGACGUAGAUGACGACGAGAAGGGUCUGAUGGGU”, the “apparent Kd” value is, setting by setting: under setting [1], 7.61 nM; under setting [2], 12.3 nM.
On to “AUGCAACAUGAGGAUCACCCAUGUGAGGAUAUCGUAUAAUACUGUUGAAAGAGUUAGACGAGAAGGCACACCGU”, for which the “apparent Kd” value under setting [1] stood at 28.2 nM and the “apparent Kd” value under setting [2] was 54 nM.
Regarding “CGAGUACAUGAGGAUCACCCAUGUAAUGAAUUGUCAGGAUAUGGAGAUUGAUGACAUGCGCCAGAAGGGACAUCUG”, the “apparent Kd” value came out at 49.7 nM under setting [3] and 40.8 nM under setting [4].
Consider “AAUAUAAUAAGAGCUGGAAAUAAAACAUGAGGAUCACCCAUGUAGGAUAUCAGCACGAUAAGUGCUGAGAAGGACAACCAGCUC”, for which the “apparent Kd” value was determined as 14 nM under setting [1] and 15.1 nM under setting [2].
Take “CCCGUGUGUUAAGGAUAUGGCAGGCGCGUUGAACCAGAAGGUAGCACAUGAGGAUCACCCAUGUGAAUGCUCGCGACUCGAGCG”: the “apparent Kd” value under setting [1] was found to be 43.6 nM and the “apparent Kd” value under setting [2] is 18.2 nM.
With “CUCACGUUAGUAGGAUAUCCGACAUGAGGAUCACCCAUGUCACUACGCCGAUAGGGAAGGUGUAAGGAGAAGGGCUGAUAAAUA”, the “apparent Kd” value by setting is: under setting [3], 124 nM; under setting [4], 92.9 nM.
For the sequence “UUUUAACAUGAGGAUCACCCAUGUGAGGAUAUCGUAAUUUUUAUUAAUAUUAAUAAAACGAGAAGGCACAUUUU”, the “apparent Kd” value reads like this: under setting [1], 96.6 nM; under setting [2], 81 nM.
Regarding “CCAUUUCAGUAAGGAUAUAUAAACAUGACGAUACAUGAGGAUCACCCAUGUGUAGAAGGUACUAAUACAUAUAAUGCAAUGUUC”, the “apparent Kd” value is 16.6 nM under setting [1] and 15.7 nM under setting [2].
For the sequence “GGACAUCCCACAGGAUAUGCUGGACUUUGUCCAGCAGAAGGGUGAACAUGAGGAUCACCCAUGUAUAGGAUGUCCAUAUUUAAU”, the “apparent Kd” value reads like this: under setting [3], 963 nM; under setting [4], 128 nM.
Consider “CCAUCGGAAGGAUAUACAUGAGGAUCACCCAUGUGCGAGCCCGCGCUCUCGGGAAGAUGUAGAAGGUUCAAGAA”, for which the “apparent Kd” value under setting [1] was found to be 35.9 nM and the “apparent Kd” value under setting [2] is 36.3 nM.
The like results for “UAUUUAUAGCAAGGAUAUGAUUAUUAUUAUUUAUCAGAAGGUGCACAUGAGGAUCACCCAUGUUUUACAAUUUGUAAUUUAAUU” were, in that order, 38.6 nM and 25.1 nM.
In the case of “UUGGACGUCGUAGGAUAUGUAGCAUAUUCCUACAUGAGGAUCACCCAUGUUGACAUGGAAGAAGGACAGAAGGACGAUGUCCAU”, the “apparent Kd” value stood at 5.61 nM under setting [3] and 5.36 nM under setting [4].
“AUACCACGAGGAUAUCGUCUAUUUCACAUGAGGAUCACCCAUGUUAUCUUUGUUUUGUUUCGAGAAGGCGUGUUUU”: the “apparent Kd” value runs as follows: under setting [1], 30.9 nM; under setting [2], 20.9 nM.
Take “CGGGAGUCAGGAUAUACGGUCAUGUCGCCAGAUGUCAUGGUACAUGAGGAUCACCCAUGUAGAAGGGAGGAGAU”: the “apparent Kd” value by setting is: under setting [1], 75.7 nM; under setting [2], 136 nM.
“AGACGGAGCAGAGGAUAUACAUGAGGAUCACCCAUGUAAAUGAAAGAUAGCAGCAAAGCUGCAAUGUAGAAGGCUGCUCCGUCA”: the “apparent Kd” value stood at 29.2 nM under setting [1] and 83.8 nM under setting [2].
The like results for “CGGUCGAUGUAAGGAUAUCGACUGGAAUACAGUCGAGAAGGUACAUGAGGAUCACCCAUGUAAACCUAUAAUAAAUAACGACCG” were, in that order, 11.7 nM and 14.4 nM.
Take “UCGUAUAAGGGCAUUACACAUGAGGAUCACCCAUGUACGUUAGAGGAUAUGCAUUCCAGUUGAACGUAGAAGGCUAGAGAAGGG”: the “apparent Kd” value turned out to be 132 nM under setting [1] and 129 nM under setting [2].
Take “AGCUAGUCAGGAUAUACGAACACCUCAAAAGAGGUGAAGGGACAUGAGGAUCACCCAUGUAGAAGGGACUAGCA”: the “apparent Kd” value reads like this: under setting [1], 33.1 nM; under setting [2], 112 nM.
The like results for “CCAAGCUGUGUGAGGAUAUGCUGGUCCUUGGAUCAGCAGAAGGCACAUGAGGAUCACCCAUGUGAAAAGCUUGG” were, in that order, 15.1 nM and 52.1 nM.
